Test results: ChEMBL document CHEMBL3576806, “Design and synthesis of novel arctigenin analogues for the amelioration of metabolic disorders” (ACS Med Chem Lett, 2015)
Activity calls are given as the source filed them. The rule behind the calls is not given here.

Columns and labels:
L6 [1] = test: Increase in glucose uptake in rat L6 cells at 6 umol/L pre-treated with compound for 30 mins using 2-deoxy-D-[1,2-3H]glucose and measured after 2 hrs by liquid scintillation counting method relative to control; format: functional
Procedure, shortened: (§1)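 L6 myotubes exposed to compound for 2 h at 1.5, 3, 6, 12 or 24 μM; 2-deoxyglucose uptake expressed as fold over untreated control; 3 μM (−)-arctigenin run alongside as positive control; mean ± SEM of 3 independent experiments.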

L6 [2] = test: Increase in glucose uptake in rat L6 cells at 3 uM […] using 2-deoxy-D-[1,2-3H]glucose and measured after 2 hrs […] by liquid scintillation counting method; format: functional; procedure, shortened: as §1
L6 [3] = test: Ratio of glucose uptake in rat L6 cells at 3 uM after 2 hrs to glucose uptake in rat L6 cells at 3 uM after 2 hrs in presence of 3 uM (-)-arctigenin; format: functional
Procedure, shortened: (§2)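 Glucose uptake in L6 myotubes after 2 h compound exposure divided by uptake with the 3 μM (−)-arctigenin positive control run in parallel.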

L6 [4] = test: Increase in glucose uptake in rat L6 cells at 3 uM pre-treated with compound for 30 mins using 2-deoxy-D-[1,2-3H]glucose and measured after 2 hrs by liquid scintillation counting method; format: functional; procedure, shortened: as §1
L6 [5] = test: Induction of depolarization of mitochondrial membrane potential in rat L6 cells incubated for 10 mins by fluorescence based assay; format: functional, cell-based
Procedure, shortened: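 L6 myotubes treated 10 min over a concentration series; mitochondrial membrane potential (Δψm) depolarization measured; mean ± SEM, n = 3 independent experiments.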

Mus musculus [6] = test: Antidiabetic activity in ob/ob mouse assessed as reduction in NEFA levels at 50 mg/kg, ip bid for 23 days; format: functional; parameters: scale not given: the % may be the effect or the level left
Procedure, shortened: (§3)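 ob/ob mice given 50 mg/kg intraperitoneally or vehicle twice daily for 23 d; body weight and food intake recorded regularly, fed and fasting blood glucose measured throughout, serum triacylglycerol, cholesterol and NEFA measured at end of treatment; mean ± SEM, n = 6–8 mice, compared with vehicle group.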

L6 [7] = test: Induction of fatty acid oxidation in rat L6 cells using [9,10-3H(N)]-palmitic acid incubated for 2 hrs in presence of AMPK inhibitor compound-C; format: functional, cell-based
Procedure, shortened: (§4)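 Fatty acid oxidation measured in L6 myotubes after compound treatment, also with compound C to block AMPK; mean ± SEM, n = 3 independent experiments.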

[8] = Cmax in ob/ob mouse at 50 mg/kg, ip measured after 0.5 to 24 hrs; format: ADME, organism-based; parameters: dose 50 mg/kg, route intraperitoneal; details: in vivo
Mus musculus [9] = test: Antidiabetic activity in ob/ob mouse assessed as reduction in fasting blood glucose levels at 50 mg/kg, ip bid for 12 days; format: functional; parameters: scale not given: the % may be the effect or the level left; procedure, shortened: as §3
L6 [10] = test: Induction of fatty acid oxidation in rat L6 cells at 3 uM using [9,10-3H(N)]-palmitic acid incubated for 2 hrs; format: functional, cell-based; procedure, shortened: as §4
[11] = AUC (0 to t) in ob/ob mouse at 50 mg/kg, ip measured after 0.5 to 24 hrs; format: ADME, organism-based; parameters: dose 50 mg/kg, time upper 24 hr, time lower 0.5 hr, route intraperitoneal; details: in vivo
L6 [12] = test: Induction of fatty acid oxidation in rat L6 cells at 6 uM using [9,10-3H(N)]-palmitic acid incubated for 2 hrs; format: functional, cell-based; procedure, shortened: as §4
Mus musculus [13] = test: Toxicity in ob/ob mouse assessed as effect on feeding behavior at 50 mg/kg, ip bid for 23 days; format: organism-based; details: in vivo, 552 h; procedure, shortened: as §3
L6 [14] = test: Increase in glucose uptake in rat L6 cells at 6 uM pre-treated with compound for 30 mins using 2-deoxy-D-[1,2-3H]glucose and measured after 2 hrs […] by liquid scintillation counting method; format: functional; procedure, shortened: as §1
Mus musculus [15] = test: Reduction in respiratory exchange ratio in ob/ob mouse at 50 mg/kg, ip measured at 6 min intervals […] at 23 degC by indirect calorimetry; format: functional, organism-based
Mus musculus [16] = test: Antidiabetic activity in ob/ob mouse assessed as reduction in fed glucose levels at 50 mg/kg, ip bid for 12 days; format: functional; parameters: scale not given: the % may be the effect or the level left; procedure, shortened: as §3
[17] = Tmax in ob/ob mouse at 50 mg/kg, ip measured after 0.5 to 24 hrs; format: ADME, organism-based; details: in vivo
Mus musculus [18] = test: Antidiabetic activity in ob/ob mouse assessed as effect on serum triglyceride levels at 50 mg/kg, ip bid for 23 days; format: functional, organism-based; procedure, shortened: as §3
L6 [19] = test: Ratio of glucose uptake in rat L6 cells at 6 uM after 2 hrs to glucose uptake in rat L6 cells at 6 uM after 2 hrs in presence of 3 uM (-)-arctigenin; format: functional; procedure, shortened: as §2
L6 [20] = test: Increase in glucose uptake in rat L6 cells pre-treated with compound for 30 mins using 2-deoxy-D-[1,2-3H]glucose and measured after 2 hrs in presence of 10 uM AMPK inhibitor compound-C by liquid scintillation counting method; format: functional, cell-based
Procedure, shortened: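 L6 myotube 2-deoxyglucose uptake after compound exposure, tested with and without the AMPK inhibitor compound C; mean ± SEM, n = 3 independent experiments.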

Mus musculus [21] = test: Antidiabetic activity in ob/ob mouse assessed as reduction in total cholesterol levels at 50 mg/kg, ip bid for 23 days; format: functional; parameters: scale not given: the % may be the effect or the level left; procedure, shortened: as §3
L6 [22] = test: Increase in glucose uptake in rat L6 cells at 6 uM pre-treated with compound for 30 mins using 2-deoxy-D-[1,2-3H]glucose and measured after 2 hrs by liquid scintillation counting method; format: functional; procedure, shortened: as §1
Mus musculus [23] = test: Antidiabetic activity in ob/ob mouse assessed as reduction in body weight at 50 mg/kg, ip bid for 23 days measured on day 3; format: functional, organism-based; procedure, shortened: as §3
L6 [24] = test: Ratio of glucose uptake in rat L6 cells at 12 uM after 2 hrs to glucose uptake in rat L6 cells at 12 uM after 2 hrs in presence of 3 uM (-)-arctigenin; format: functional; procedure, shortened: as §2
L6 [25] = test: Increase in glucose uptake in rat L6 cells at 12 uM pre-treated with compound for 30 mins using 2-deoxy-D-[1,2-3H]glucose and measured after 2 hrs by liquid scintillation counting method; format: functional; procedure, shortened: as §1
L6 [26] = test: Increase in glucose uptake in rat L6 cells at 12 uM pre-treated with compound for 30 mins using 2-deoxy-D-[1,2-3H]glucose and measured after 2 hrs […] by liquid scintillation counting method; format: functional; procedure, shortened: as §1
L6 [27] = test: Increase in glucose uptake in rat L6 cells at 1.5 uM pre-treated with compound for 30 mins using 2-deoxy-D-[1,2-3H]glucose and measured after 2 hrs by liquid scintillation counting method; format: functional; procedure, shortened: as §1
L6 [28] = test: Ratio of glucose uptake in rat L6 cells at 1.5 uM after 2 hrs to glucose uptake in rat L6 cells at 1.5 uM after 2 hrs in presence of 3 uM (-)-arctigenin; format: functional; procedure, shortened: as §2
L6 [29] = test: Increase in glucose uptake in rat L6 cells at 1.5 uM pre-treated with compound for 30 mins using 2-deoxy-D-[1,2-3H]glucose and measured after 2 hrs in presence of 3 uM (-)-arctigenin by liquid scintillation counting method; format: functional; procedure, shortened: as §1
L6 [30] = test: Increase in glucose uptake in rat L6 cells at 24 uM pre-treated with compound for 30 mins using 2-deoxy-D-[1,2-3H]glucose and measured after 2 hrs by liquid scintillation counting method; format: functional; procedure, shortened: as §1
L6 [31] = test: Ratio of glucose uptake in rat L6 cells at 24 uM after 2 hrs to glucose uptake in rat L6 cells at 24 uM after 2 hrs in presence of 3 uM (-)-arctigenin; format: functional; procedure, shortened: as §2
L6 [32] = test: Increase in glucose uptake in rat L6 cells at 24 uM pre-treated with compound for 30 mins using 2-deoxy-D-[1,2-3H]glucose and measured after 2 hrs […] by liquid scintillation counting method; format: functional; procedure, shortened: as §1
L6 [33] = test: Increase in glucose uptake in rat L6 cells at 3 umol/L pre-treated with compound for 30 mins using 2-deoxy-D-[1,2-3H]glucose and measured after 2 hrs by liquid scintillation counting method relative to control; format: functional; procedure, shortened: as §1

In the case of COc1cc(C[C@H]2COC[C@@H]2Cc2ccc(OC)c(OC)c2)ccc1O, the “fold change (FC)” value (L6 [1]) is reported as 1.31.

COc1ccc(C[C@H]2COC(=O)[C@@H]2Cc2ccc(O)c(O)c2)cc1OC gave an Activity (L6 [2]) of 238.9%, a Ratio (L6 [3]) of 1.018 and an Activity (L6 [4]) of 243.2%.

With COc1ccc(CC2COC(=O)C2Cc2ccc(Cl)cc2)cc1OC (racemic) the Activity (L6 [5]) was “Dose-dependent effect”, the Activity (Mus musculus [6]) was 10% and the Activity (L6 [7]) was “inactive”. For the same molecule, the Cmax [8] was 508 ng/mL, the Activity (Mus musculus [9]) was 27.3% and the Activity (L6 [10]) was “Active”. The AUC(0-t) [11] was 1880 ng·h/mL, the Activity (L6 [12]) was “Active” and the Activity (Mus musculus [13]) was “Non-toxic”. For the same molecule, the Activity (L6 [14]) was 185.5%, the Activity (Mus musculus [15]) was “Active” and the Activity (Mus musculus [16]) was 27.7%. For the same molecule, the Tmax [17] was 30 min, the Activity (Mus musculus [18]) was “inactive” and the Ratio (L6 [19]) was 0.936. For the same molecule, the Activity (L6 [20]) was “inactive”, the Activity (Mus musculus [21]) was 22.4% and the Activity (L6 [22]) was 173.7%. For the same molecule, the Activity (Mus musculus [23]) was “Active”.

For COc1ccc(C[C@H]2COC(=O)[C@@H]2Cc2ccc(O)cc2)cc1OC, the Ratio (L6 [24]) was 0.895, the Activity (L6 [25]) was 179.5% and the Activity (L6 [26]) was 200.6%.

COc1cccc(C[C@H]2COC(=O)[C@@H]2Cc2ccc(O)c(OC)c2)c1 showed an Activity (L6 [27]) of 121.2%, a Ratio (L6 [28]) of 0.503 and an Activity (L6 [29]) of 241%.

In the case of COc1ccc(C[C@H]2COC(=O)[C@@H]2Cc2cccc(Cl)c2)cc1OC, the Activity (L6 [2]) is reported as 212.4%, the Ratio (L6 [3]) is reported as 0.54 and the Activity (L6 [4]) is reported as 114.8%.

Work on COc1ccc(C[C@H]2COC(=O)[C@@H]2Cc2ccc(O)c(OC)c2)cc1 yielded an Activity (L6 [30]) of 235.1%, a Ratio (L6 [31]) of 0.896 and an Activity (L6 [32]) of 262.4%.

COc1ccc(C[C@H]2COC(=O)[C@@H]2Cc2ccccc2Cl)cc1OC gave an Activity (L6 [2]) of 206.4%, a Ratio (L6 [3]) of 0.545 and an Activity (L6 [4]) of 112.4%.

For COc1cc(C[C@H]2C(=O)CC[C@@H]2Cc2ccc(OC)c(OC)c2)ccc1O, the “fold change (FC)” value (L6 [33]) was 2.08.

Molecule COc1ccc(C[C@H]2C(=O)OC[C@@H]2Cc2ccc(OC)c(OC)c2)cc1 has an Activity (L6 [27]) of 108.4%, a Ratio (L6 [28]) of 0.595 and an Activity (L6 [29]) of 182.1%.

COc1cc(C[C@H]2C(=O)OC[C@@H]2Cc2ccc3c(c2)OCO3)ccc1O showed an Activity (L6 [27]) of 131.7%, a Ratio (L6 [28]) of 0.496 and an Activity (L6 [29]) of 265.3%.

Work on COc1ccc(C[C@H]2COC(=O)[C@@H]2Cc2ccc(N)cc2)cc1OC yielded an Activity (L6 [2]) of 205.4%, a Ratio (L6 [3]) of 0.616 and an Activity (L6 [4]) of 126.6%.

COc1ccc(C[C@H]2COC(=O)[C@@H]2Cc2ccc(C#N)cc2)cc1OC gave an Activity (L6 [2]) of 258.7%, a Ratio (L6 [3]) of 0.528 and an Activity (L6 [4]) of 136.7%.
